Tests used:
[1] = biological target: T1, Mitogen-activated protein kinase 12 (Homo sapiens) (UniProt P53778); assay: Inhibition of p38gamma (unknown origin) at 30 uM by microfluidic mobility shift assay relative to control
T1 sequence (whole entry): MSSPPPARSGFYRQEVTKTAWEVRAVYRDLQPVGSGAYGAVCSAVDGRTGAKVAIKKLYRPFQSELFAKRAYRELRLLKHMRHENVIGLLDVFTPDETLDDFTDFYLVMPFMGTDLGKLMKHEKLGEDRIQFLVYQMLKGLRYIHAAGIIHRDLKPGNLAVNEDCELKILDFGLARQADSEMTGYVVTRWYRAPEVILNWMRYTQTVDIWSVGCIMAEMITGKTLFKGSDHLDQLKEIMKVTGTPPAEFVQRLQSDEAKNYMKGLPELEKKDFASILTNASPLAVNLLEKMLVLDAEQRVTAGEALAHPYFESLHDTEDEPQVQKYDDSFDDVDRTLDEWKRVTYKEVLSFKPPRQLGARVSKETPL
In short: (§1)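 Single-point screen against a 24-kinase panel in a commercial microfluidic assay format. Compounds were tested at 30 µM, with ATP at approximately the Km,[ATP] of each enzyme. H-89 was included on each assay plate as an internal control.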

[2] = biological target: Ribosomal protein S6 kinase alpha-5 (Homo sapiens, UniProt O75582); assay: Inhibition of MSK1 (unknown origin) at 30 uM by microfluidic mobility shift assay relative to control
In short: (§2)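 Single-point screen in a 24-enzyme kinase panel using a microfluidic assay. Each compound was tested at […] with ATP at roughly the Km for each enzyme. The pan-AGC inhibitor H-89 served as an internal control on every plate.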

[3] = biological target: T2, Aurora kinase A (Homo sapiens) (UniProt O14965); assay: Inhibition of AURA (unknown origin) at 30 uM by microfluidic mobility shift assay relative to control; in short: as §2
T2 sequence (whole entry): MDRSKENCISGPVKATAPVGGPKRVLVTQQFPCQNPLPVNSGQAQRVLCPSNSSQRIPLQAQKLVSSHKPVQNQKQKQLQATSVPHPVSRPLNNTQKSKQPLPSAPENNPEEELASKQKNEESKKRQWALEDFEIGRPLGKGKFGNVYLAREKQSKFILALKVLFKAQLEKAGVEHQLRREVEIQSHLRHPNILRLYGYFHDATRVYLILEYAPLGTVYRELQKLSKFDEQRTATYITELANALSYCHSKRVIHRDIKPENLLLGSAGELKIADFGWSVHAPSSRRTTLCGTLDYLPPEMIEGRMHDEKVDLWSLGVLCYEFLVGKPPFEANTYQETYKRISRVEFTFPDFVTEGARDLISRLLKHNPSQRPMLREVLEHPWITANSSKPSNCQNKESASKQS

[4] = biological target: T3, Mitogen-activated protein kinase 13 (Homo sapiens) (UniProt O15264); assay: Inhibition of p38delta (unknown origin) at 30 uM by microfluidic mobility shift assay relative to control; in short: as §1
T3 sequence (whole entry): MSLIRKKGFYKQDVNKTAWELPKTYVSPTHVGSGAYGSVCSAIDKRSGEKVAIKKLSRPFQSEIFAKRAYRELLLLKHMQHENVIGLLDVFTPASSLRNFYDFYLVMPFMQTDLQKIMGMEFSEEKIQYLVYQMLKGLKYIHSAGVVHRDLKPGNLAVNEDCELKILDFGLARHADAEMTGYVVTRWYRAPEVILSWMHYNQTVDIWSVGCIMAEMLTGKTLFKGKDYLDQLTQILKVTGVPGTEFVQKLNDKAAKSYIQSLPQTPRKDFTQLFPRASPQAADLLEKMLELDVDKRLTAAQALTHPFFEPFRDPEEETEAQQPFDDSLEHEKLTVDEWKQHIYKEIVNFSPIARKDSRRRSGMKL

[5] = biological target: Ribosomal protein S6 kinase alpha-3 (Homo sapiens) (UniProt P51812); assay: Inhibition of RSK2 (unknown origin) at 30 uM by microfluidic mobility shift assay relative to control; in short: as §1
[6] = biological target: T4, Serine/threonine-protein kinase D2 (Homo sapiens) (UniProt Q9BZL6); assay: Inhibition of PKD2 (unknown origin) at 30 uM by microfluidic mobility shift assay relative to control; in short: as §2
T4 sequence (whole entry): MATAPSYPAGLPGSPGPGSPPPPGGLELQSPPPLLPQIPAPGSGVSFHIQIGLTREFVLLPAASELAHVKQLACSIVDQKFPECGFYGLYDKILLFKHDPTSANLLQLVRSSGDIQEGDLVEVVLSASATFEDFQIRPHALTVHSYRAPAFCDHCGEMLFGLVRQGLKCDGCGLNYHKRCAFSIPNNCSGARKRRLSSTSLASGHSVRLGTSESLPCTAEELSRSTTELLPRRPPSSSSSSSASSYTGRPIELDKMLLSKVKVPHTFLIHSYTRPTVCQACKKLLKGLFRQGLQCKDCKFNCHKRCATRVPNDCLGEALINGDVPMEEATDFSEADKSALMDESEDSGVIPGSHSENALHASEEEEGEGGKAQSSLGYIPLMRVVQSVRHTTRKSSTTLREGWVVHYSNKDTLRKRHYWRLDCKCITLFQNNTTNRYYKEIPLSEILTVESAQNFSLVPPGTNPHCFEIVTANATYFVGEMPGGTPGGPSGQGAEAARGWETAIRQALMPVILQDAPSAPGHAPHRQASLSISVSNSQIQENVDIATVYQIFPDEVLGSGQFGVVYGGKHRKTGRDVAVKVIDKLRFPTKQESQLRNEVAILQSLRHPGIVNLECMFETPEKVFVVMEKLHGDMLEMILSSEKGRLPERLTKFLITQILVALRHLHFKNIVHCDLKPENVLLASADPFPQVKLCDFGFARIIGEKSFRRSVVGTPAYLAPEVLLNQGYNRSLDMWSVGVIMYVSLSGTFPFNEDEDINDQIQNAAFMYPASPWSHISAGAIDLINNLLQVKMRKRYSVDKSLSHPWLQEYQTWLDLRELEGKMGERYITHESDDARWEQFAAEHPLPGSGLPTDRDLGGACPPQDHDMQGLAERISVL

[7] = biological target: Ribosomal protein S6 kinase alpha-4 (Homo sapiens) (UniProt O75676); assay: Inhibition of MSK2 (unknown origin) at 30 uM by microfluidic mobility shift assay relative to control
In short: (§3)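 Single-point screen at 30 µM test compound across a 24-kinase panel in a microfluidic assay format. ATP was set near each enzyme's Km,[ATP]. […] The pan-AGC inhibitor H-89 served as an internal control on every assay plate.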

[8] = biological target: Tyrosine-protein kinase HCK (Homo sapiens) (UniProt P08631); assay: Inhibition of HCK (unknown origin) at 30 uM by microfluidic mobility shift assay relative to control; in short: as §3
[9] = biological target: MAP kinase-activated protein kinase 2 (Homo sapiens) (UniProt P49137); assay: Inhibition of MK2 (unknown origin) at 30 uM by microfluidic mobility shift assay relative to control; in short: as §2
Chain of MAP kinase-activated protein kinase 2 (Homo sapiens) (P49137 whole entry, looked up): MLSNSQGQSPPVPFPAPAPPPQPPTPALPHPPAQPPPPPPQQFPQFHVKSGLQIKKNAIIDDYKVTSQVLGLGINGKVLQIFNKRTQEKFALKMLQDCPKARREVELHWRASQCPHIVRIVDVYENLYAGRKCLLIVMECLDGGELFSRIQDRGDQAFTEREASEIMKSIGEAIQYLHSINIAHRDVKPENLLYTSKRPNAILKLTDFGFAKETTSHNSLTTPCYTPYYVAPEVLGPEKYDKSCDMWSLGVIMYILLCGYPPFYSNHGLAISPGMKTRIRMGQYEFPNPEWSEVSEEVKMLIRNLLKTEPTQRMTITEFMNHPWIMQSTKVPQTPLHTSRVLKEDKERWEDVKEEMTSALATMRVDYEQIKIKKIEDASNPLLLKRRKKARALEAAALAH

Chain of Ribosomal protein S6 kinase alpha-3 (Homo sapiens) (P51812 whole entry): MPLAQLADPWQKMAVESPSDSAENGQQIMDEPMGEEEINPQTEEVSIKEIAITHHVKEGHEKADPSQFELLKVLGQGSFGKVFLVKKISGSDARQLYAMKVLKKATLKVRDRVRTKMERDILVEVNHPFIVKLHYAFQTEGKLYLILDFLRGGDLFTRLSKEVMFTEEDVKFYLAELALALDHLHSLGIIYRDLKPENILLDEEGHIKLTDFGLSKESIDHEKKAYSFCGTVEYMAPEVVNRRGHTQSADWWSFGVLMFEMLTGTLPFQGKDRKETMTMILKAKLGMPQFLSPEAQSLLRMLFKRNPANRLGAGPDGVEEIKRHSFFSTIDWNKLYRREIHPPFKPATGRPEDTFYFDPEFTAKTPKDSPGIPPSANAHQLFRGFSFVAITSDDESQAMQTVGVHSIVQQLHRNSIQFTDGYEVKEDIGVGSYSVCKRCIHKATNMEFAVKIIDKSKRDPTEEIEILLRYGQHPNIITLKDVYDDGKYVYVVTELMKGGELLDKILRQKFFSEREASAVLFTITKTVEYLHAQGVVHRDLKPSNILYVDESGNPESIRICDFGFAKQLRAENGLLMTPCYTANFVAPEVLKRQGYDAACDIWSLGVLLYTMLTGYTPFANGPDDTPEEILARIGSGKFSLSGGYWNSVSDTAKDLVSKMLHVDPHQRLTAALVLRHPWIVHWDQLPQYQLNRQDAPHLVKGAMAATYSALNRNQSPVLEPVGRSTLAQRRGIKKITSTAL
Chain of Tyrosine-protein kinase HCK (Homo sapiens) (P08631 2-526 limits assumed): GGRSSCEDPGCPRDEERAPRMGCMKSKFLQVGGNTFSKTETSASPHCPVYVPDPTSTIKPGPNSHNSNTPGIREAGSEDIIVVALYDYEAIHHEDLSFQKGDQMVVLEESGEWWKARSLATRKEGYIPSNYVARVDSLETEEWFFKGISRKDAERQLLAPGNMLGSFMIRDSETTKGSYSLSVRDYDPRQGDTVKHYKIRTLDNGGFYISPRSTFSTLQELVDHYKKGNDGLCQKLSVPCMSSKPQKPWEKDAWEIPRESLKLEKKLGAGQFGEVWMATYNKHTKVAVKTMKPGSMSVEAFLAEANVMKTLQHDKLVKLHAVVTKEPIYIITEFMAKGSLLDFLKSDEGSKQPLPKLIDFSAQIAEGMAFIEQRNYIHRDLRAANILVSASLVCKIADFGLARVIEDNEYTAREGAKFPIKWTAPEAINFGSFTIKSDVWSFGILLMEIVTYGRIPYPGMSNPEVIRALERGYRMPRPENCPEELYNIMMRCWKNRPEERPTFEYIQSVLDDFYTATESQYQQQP
Chain of Ribosomal protein S6 kinase alpha-5 (O75582 whole entry, looked up): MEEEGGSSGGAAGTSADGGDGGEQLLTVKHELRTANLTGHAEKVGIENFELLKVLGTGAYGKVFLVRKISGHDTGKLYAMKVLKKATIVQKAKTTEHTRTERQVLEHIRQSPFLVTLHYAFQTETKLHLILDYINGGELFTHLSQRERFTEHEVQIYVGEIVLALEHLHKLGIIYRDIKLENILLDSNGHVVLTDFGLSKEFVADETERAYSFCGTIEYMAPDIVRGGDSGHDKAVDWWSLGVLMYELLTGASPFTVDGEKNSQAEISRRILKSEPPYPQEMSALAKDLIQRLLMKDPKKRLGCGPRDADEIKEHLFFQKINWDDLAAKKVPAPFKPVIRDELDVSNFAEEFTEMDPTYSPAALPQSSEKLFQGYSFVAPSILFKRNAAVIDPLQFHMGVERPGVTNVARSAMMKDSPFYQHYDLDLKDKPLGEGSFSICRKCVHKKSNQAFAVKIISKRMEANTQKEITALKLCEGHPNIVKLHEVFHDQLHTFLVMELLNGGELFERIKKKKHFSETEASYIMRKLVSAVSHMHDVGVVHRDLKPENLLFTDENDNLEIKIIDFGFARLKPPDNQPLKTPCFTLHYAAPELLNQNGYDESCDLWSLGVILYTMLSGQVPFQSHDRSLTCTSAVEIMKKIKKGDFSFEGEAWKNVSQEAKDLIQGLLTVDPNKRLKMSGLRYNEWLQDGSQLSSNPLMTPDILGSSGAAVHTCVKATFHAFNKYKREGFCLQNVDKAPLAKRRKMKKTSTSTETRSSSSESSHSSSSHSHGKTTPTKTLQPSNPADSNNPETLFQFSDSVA
Chain of Ribosomal protein S6 kinase alpha-4 (Homo sapiens) (O75676 whole entry, looked up): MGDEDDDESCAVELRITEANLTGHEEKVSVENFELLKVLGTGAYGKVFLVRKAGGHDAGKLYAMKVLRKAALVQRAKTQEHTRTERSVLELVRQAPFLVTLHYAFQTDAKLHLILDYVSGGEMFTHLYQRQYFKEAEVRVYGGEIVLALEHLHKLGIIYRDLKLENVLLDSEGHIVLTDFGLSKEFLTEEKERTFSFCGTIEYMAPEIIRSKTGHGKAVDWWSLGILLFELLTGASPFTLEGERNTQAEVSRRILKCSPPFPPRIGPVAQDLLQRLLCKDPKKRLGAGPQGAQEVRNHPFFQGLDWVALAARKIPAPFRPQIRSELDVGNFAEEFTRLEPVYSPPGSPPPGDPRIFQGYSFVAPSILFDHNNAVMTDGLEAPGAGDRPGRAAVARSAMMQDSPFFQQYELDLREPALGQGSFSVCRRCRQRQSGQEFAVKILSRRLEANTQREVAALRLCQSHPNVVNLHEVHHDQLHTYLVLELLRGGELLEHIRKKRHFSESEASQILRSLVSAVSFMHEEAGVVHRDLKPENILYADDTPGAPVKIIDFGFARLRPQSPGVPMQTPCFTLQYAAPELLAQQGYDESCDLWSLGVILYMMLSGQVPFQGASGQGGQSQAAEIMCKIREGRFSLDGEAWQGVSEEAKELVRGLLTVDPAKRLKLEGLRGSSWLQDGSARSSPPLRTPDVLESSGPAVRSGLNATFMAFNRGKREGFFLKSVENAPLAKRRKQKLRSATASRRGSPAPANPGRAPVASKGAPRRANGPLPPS

- inhibition [1]: 6%
- inhibition [2]: 97%
- inhibition [3]: 76%
- inhibition [4]: 7%
- inhibition [5]: 84%
- inhibition [6]: 71%
- inhibition [7]: 94%
- inhibition [8]: 41%
- inhibition [9]: 3%
SMILES: c1ccc(C2CCNC3(CCN(c4ncnc5[nH]cnc45)CC3)C2)cc1 (racemic)

Reference: ChEMBL document CHEMBL2417369, “Synthesis and evaluation of heteroaryl substituted diazaspirocycles as scaffolds to probe the ATP-binding site of protein kinases” (Bioorg Med Chem, 2013)
